Test results published in PMC3510669 (Journal of immunology (Baltimore, Md. : 1950), 2010).

Test system: naïve CD4^+ T cells
Test: pMHCII tetramer-based cell enrichment of spleen and lymph node cells
Design: species or system mouse
Conditions: B6 mice; for fold smaller than the 2W:I-A^b-specific naïve population: spleen and lymph nodes (3K: spleen and lymph nodes or thymus), Fig. 3B, C, 4D; for size of naïve CD4+ T cell population specific for peptide:I-A^b: spleen and lymph nodes, mean, Fig. 4D, 6D
Method in brief: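 Spleen and lymph node cells from individual naïve B6 mice were enriched with peptide:I-A^b tetramers. Tetramer-binding CD4⁺ T cells were counted as total cells per mouse, and group means were taken across individual mice.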

Sequence	fold smaller than the 2W:I-A^b-specific naïve population	size of naïve CD4+ T cell population specific for peptide:I-A^b
EAGGALANGAVDSA [2G]	6 fold	62 ± 13 cells
EARGALANWAVDSA [1R]	3 fold	108 ± 36 cells
EAGGALANWAVDSA [1G]	3 fold	127 ± 39 cells
